Only some compounds are listed: those with a hit (about 2.3% of all), similar ones and a draw of the others.
ERp5 block: blocks human ERp5 reductase activity on insulin; AID 651711; Q15084; ERp5 insulin aggregation, absorbance 650 nm, 90 min; 0.05% of 350,000 active; inhibition, % at 9.99 µM;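 active = mean replicate inhibition above about 25%, with every replicate also reaching it, limit read from the data, passing the limit was not always enough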
Target sequence (Q15084 whole entry, looked up): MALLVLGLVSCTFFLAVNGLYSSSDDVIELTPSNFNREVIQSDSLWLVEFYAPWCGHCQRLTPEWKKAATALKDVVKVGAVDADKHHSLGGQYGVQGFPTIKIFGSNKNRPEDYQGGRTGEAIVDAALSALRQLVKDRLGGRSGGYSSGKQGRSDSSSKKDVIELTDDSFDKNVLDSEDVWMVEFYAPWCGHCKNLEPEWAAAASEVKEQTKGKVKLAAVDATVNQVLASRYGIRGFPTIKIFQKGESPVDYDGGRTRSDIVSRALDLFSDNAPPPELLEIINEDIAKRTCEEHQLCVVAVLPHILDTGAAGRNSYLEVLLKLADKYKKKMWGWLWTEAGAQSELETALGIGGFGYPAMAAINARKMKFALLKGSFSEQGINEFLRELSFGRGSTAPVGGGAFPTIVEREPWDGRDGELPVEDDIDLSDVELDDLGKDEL
Cneo AK release: causes C. neoformans cell lysis; 0.2% of 360,000 active; adenylate kinase release luminescence, 4 h; normalised: neutral wells 0, clomiphene wells 100; lysis activity, % at 15 µM; AID 651654;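 active = mean lysis activity across replicates of at least 80%, whatever share of replicates individually reach that level; inactive = mean lysis activity below 80%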
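Schedule: static 4 h at 37 °C with compound, 1 h detection; system: C. neoformans cells; benchmarks: Clomiphene as positive control; buffer or medium: fresh YPD medium; measure: luminescence rise reflecting yeast cell lysis; measured by: luminescent adenylate kinase detection reagent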
PDI turbidity: inhibitors of human protein disulfide isomerase; PDI insulin aggregation turbidity, A650, 90 min; inhibition, % at 10 µM; 0.052% of 350,000 active;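 active = mean inhibition across replicates of 30% or more, whatever share of single replicates reach that level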
C2C12 statin: suppressors of simvastatin-induced myotoxicity in C2C12 myotubes; ATP luminescence, 48 h; scaled: DMSO 0, geranylgeraniol control 100; rescue of ATP level, % at 7.49 µM; 0.78% of 330,000 active; AID 602340;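 active = mean ATP rescue above about 67%, or every replicate alone reaching that limit, limit read from the data, passing the limit was not always enough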;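 note: myotubes were challenged with 10 µM simvastatin during compound exposure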
F508del corr: correctors of CFTR F508del function in bronchial epithelial cells; CFBE cells, YFP halide quenching; stimulated with forskolin plus potentiator P3; % fluorescence drop versus neutral controls; 0.36% of 350,000 active; activity (quench increase), % at 7.58 µM;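 active = mean added fluorescence quench of at least 8% versus neutral control, with both replicates also reaching 8%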;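 note: cells transiently co-express mutant CFTR-F508del with the halide-sensitive YFP; corrector assay measuring rescue of mutant channel to the surface after 24 h compound exposure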
DENV2 CPE: protects cells from dengue virus 2 cytopathic effect; CPE inhibition, % at 9.99 µM; DENV2-infected cells, cytopathic effect rescue, plate reader; AID 651640; 1.7% of 350,000 active; in the data active = CPE inhibition above about 20%, passing the limit was not always enough; tested in BHK-21 cells
Large screens that a line does not name were inactive.

c1ccn2cc(-c3ccc4c(c3)OCCO4)nc2c1	none (no result: Cneo AK release, C2C12 statin)
COc1ccc(NC(=O)CSc2nc(C)cs2)cc1OC	none (no result: ERp5 block, F508del corr, DENV2 CPE)
CCCNC(=O)N1CC2(C1)CN(Cc1ccccn1)[C@@H](CO)c1c2c2ccc(OC)cc2n1C	none (no result: Cneo AK release, PDI turbidity, C2C12 statin)
CC(OC(=O)c1ccc(Cl)nc1)C(=O)NC(C)(C)C (stereo not drawn)	F508del corr 10 (no result: Cneo AK release)
CO[C@H](CN(C)C(=O)c1ccccc1F)[C@@H](C)CN([C@@H](C)CO)S(=O)(=O)c1ccc(Cl)cc1	none (no result: PDI turbidity)
C[C@@H]1CN([C@H](C)CO)C(=O)c2cccc(N(C)C)c2O[C@H]1CN(C)S(C)(=O)=O	none (no result: PDI turbidity)
NC(=O)c1cc(C(=O)c2ccc(Cl)cc2Cl)c[nH]1	DENV2 CPE 33 (no result: Cneo AK release)
COCCNC(=O)C[C@H]1C[C@@H]2c3cc(NS(=O)(=O)c4ccccc4)ccc3O[C@@H]2[C@@H](CO)O1	none (no result: PDI turbidity)
Cc1cccc(S(=O)(=O)N[C@@H]2CC[C@@H](CCn3cc(-c4ccccn4)nn3)O[C@@H]2CO)c1	none (no result: PDI turbidity)
O=C(NCCc1ccncc1)[C@H]1[C@H](CO)[C@H]2Cn3c(ccc(C4=CCCCC4)c3=O)[C@@H]1N2CC1CC1	none (no result: ERp5 block, Cneo AK release, PDI turbidity, F508del corr, DENV2 CPE)
COc1cccc2sc3cc(C#Cc4ccccn4)ccc3c(=O)c12	none
Cc1ccc(C)c(NS(=O)(=O)c2c(C)nn(C)c2C)c1	PDI turbidity 37.5 (no result: ERp5 block, F508del corr, DENV2 CPE)
O=C(C[C@@H]1CC[C@@H]2[C@H](COC[C@@H](O)CN2C(=O)c2cccnc2)O1)NCc1ccc(-c2ccccc2)cc1	none (no result: PDI turbidity)
C[C@@H]1CN([C@@H](C)CO)C(=O)c2cc(NC(=O)Cc3cn(C)c4ccccc34)ccc2O[C@H]1CN(C)S(=O)(=O)c1cccs1	C2C12 statin 111 (no result: PDI turbidity)
COc1ccccc1CNC(=O)C[C@H]1CC[C@H]2[C@@H](COC[C@@H](O)CN2C(=O)Nc2ccc(C(F)(F)F)cc2)O1	none (no result: PDI turbidity)
O=C(C[C@@H]1CC[C@H]2[C@@H](COC[C@H](O)CN2CCc2ccccc2)O1)NCc1ccc(Oc2ccccc2)cc1	DENV2 CPE 23.6 (no result: PDI turbidity)
CCC(C(=O)NCCCN1CCOCC1)n1c2ccccc2c2nc(=O)cc(C)n21 (stereo not drawn)	none
CN1c2ccc(-c3ccc(F)cc3)cc2[C@@H]2[C@@H](CCN2C(=O)C2CCOCC2)[C@@H]1CO	Cneo AK release 81, DENV2 CPE inconclusive (no result: PDI turbidity)
CO[C@H]1CN(C)C(=O)c2cc(NC(=O)CC(F)(F)F)ccc2OC[C@H](C)N(C(=O)c2ccccc2F)C[C@H]1C	none (no result: Cneo AK release, PDI turbidity, C2C12 statin)
O=C(C[C@@H]1C[C@H]2c3cc(NC(=O)C4CCC4)ccc3O[C@H]2[C@H](CO)O1)NCCN1CCCCC1	DENV2 CPE 26.3 (no result: PDI turbidity)
COc1cc(CN2CC3(CCN(S(=O)(=O)c4cccc(F)c4)CC3)c3c([nH]c4cc(OC)ccc34)[C@H]2CO)cc(OC)c1	none (no result: Cneo AK release, PDI turbidity, C2C12 statin)
C[C@H](CO)N1C[C@H](C)[C@H](CN(C)Cc2ccccc2)Oc2ccc(NC(=O)Cc3cn(C)c4ccccc34)cc2CC1=O	none (no result: PDI turbidity)
COc1ccc(CC(=O)OCC(=O)NCCNC(=O)COC(=O)Cc2ccc(OC)cc2)cc1	DENV2 CPE 61 (no result: C2C12 statin)
CN(C)CC(=O)Nc1ccc2c(c1)[C@H]1C[C@H](CC(=O)NCc3ccccc3)O[C@H](CO)[C@H]1O2	none (no result: PDI turbidity)
CCCC(=O)Nc1ccc2c(c1)C(=O)N(C)[C@@H]1CC[C@H](CC(=O)NCc3cccc(F)c3)O[C@@H]1CO2	none (no result: ERp5 block, PDI turbidity, DENV2 CPE)
CCCNC(=O)C[C@@H]1C[C@H]2c3cc(NC(=O)CC4CC4)ccc3O[C@H]2[C@H](CO)O1	ERp5 block 61.6 (no result: PDI turbidity)
O=C([C@@H]1[C@@H](CO)[C@@H]2Cn3c(cccc3=O)[C@H]1N2CC1CCCC1)N1CCOCC1	none (no result: Cneo AK release, PDI turbidity, C2C12 statin)
CO[C@H]1CN(C)C(=O)c2cc(NC(=O)CC(F)(F)F)ccc2OC[C@@H](C)N(C(=O)C2CC2)C[C@@H]1C	none (no result: Cneo AK release, PDI turbidity, C2C12 statin)
